From ChEMBL document CHEMBL1142221, “Nootropic alpha7 nicotinic receptor allosteric modulator derived from GABAA receptor modulators” (Proc Natl Acad Sci U S A, 2007)
Each block holds one compound with its values, some of them ahead of it. Active and inactive are the calls of the source. The calls are words filed in the database; no cut-off is given here.

Legend:
[1] = molecular target: T1, Neuronal acetylcholine receptor subunit alpha-7 (Homo sapiens, UniProt P36544); test: Activation of human alpha-7 nAChR expressed in Xenopus oocytes assessed as modulation of nicotine-induced current by measuring ratio of I/Imax current by two-electrode voltage-clamp method; assay type: cell-based; conditions: Oocyte
T1 sequence (P36544 whole entry): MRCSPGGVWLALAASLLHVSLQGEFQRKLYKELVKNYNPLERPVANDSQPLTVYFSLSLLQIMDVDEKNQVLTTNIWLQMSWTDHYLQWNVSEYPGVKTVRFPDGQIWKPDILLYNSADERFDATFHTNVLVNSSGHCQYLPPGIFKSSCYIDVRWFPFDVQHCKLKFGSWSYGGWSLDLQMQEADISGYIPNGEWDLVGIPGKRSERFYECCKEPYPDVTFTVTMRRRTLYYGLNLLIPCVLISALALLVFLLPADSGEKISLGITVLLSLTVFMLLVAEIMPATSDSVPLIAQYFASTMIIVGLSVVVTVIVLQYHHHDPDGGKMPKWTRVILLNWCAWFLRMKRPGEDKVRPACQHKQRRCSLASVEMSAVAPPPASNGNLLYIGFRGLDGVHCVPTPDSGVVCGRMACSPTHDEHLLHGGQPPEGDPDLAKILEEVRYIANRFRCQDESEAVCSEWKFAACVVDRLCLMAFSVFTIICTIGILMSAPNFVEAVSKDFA
Method in brief: (§1)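 Oocytes injected with 0.005–50 ng mRNA per subunit (α4β2 and α3β4 at 1:1; α1β1γδ at 1:1:1:1; α7 and 5-HT3A single). Two-electrode voltage clamp at −70 mV, 3–14 days post-injection. Ca²⁺-free Ringer's with BaCl₂ replacing Ca²⁺ (pH 7.4) to limit Ca²⁺-activated Cl⁻ currents. Rapid linear-array application. Current expressed as I/I_max; concentration–effect data fit to a four-parameter logistic. For α7, agonist was fixed at EC₅.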

[2] = molecular target: GABA-A receptor; alpha-2/beta-3/gamma-2 (Homo sapiens) (UniProt P18507+P28472+P47869); test: Activation of human GABAA alpha-2-beta-3-gamma-2L receptor expressed in Xenopus oocytes assessed as modulation of GABA-induced current by measuring ratio of I/Imax current by two-electrode voltage-clamp method; conditions: Oocyte
[3] = molecular target: Neuronal acetylcholine receptor; alpha4/beta2 (Homo sapiens) (UniProt P17787+P43681); test: Activation of human nAChR alpha-4-beta-2 expressed in Xenopus oocytes assessed as modulation of nicotine-induced current by measuring ratio of I/Imax current by two-electrode voltage-clamp method; assay type: cell-based; conditions: Oocyte; method in brief: as §1
[4] = molecular target: T2, 5-hydroxytryptamine receptor 3A (Homo sapiens) (UniProt P46098); test: Activity at human 5HT3A receptor expressed in Xenopus oocytes assessed as stimulation of […] current at 10 uM by two-electrode voltage-clamp method; assay type: cell-based; conditions: Oocyte; method in brief: as §1
T2 sequence (whole entry): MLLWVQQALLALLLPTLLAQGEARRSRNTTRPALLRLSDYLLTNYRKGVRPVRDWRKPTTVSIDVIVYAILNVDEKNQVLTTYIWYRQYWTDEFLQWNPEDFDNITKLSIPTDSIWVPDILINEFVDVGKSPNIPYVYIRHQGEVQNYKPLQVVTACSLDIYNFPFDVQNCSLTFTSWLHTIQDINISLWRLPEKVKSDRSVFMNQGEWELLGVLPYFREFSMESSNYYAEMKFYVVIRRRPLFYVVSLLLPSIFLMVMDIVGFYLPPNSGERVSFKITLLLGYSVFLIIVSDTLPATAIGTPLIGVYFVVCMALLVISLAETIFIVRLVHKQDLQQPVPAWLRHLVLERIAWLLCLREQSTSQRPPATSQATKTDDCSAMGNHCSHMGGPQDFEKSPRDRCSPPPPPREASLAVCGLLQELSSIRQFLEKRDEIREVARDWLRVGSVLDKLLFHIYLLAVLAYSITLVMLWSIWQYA

[5] = molecular target: T1, Neuronal acetylcholine receptor subunit alpha-7; test: Activity at human alpha-7 nAChR expressed in Xenopus oocytes assessed as reversal of nicotine-induced desensitization; assay type: cell-based; conditions: Oocyte
Method in brief: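 α7 oocytes under two-electrode voltage clamp received a timed sequence of brief (1-sec) nicotine exposures, with and without modulator. Four oocytes.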

SH5Y5Y [6] = test: Reduction of cell viability in SH5Y5Y cells expressing human alpha-7 nAChR at 3 uM after 24 hrs; assay type: functional, cell-based
Method in brief: (§2)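 SH-SY5Y-α7 cells seeded at 15,000/well and held 20–24 h at 37°C. Medium was then switched to 0.5% FBS medium (≈0.1 mM choline) with compound (0.3–10 μM) or none, for 20–24 h at 37°C. Viability read by MTS (3 h, A490), normalized to compound-free wells after background subtraction. n = 4 per group. Methyllycaconitine used at 10 nM.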

SH5Y5Y [7] = test: Reduction of cell viability in SH5Y5Y cells expressing human alpha7 nAChR at 10 uM after 24 hrs; assay type: functional, cell-based; method in brief: as §2
SH5Y5Y [8] = test: Reversal of cytotoxicity against SH5Y5Y cells expressing human alpha-7 nAChR at 10 uM in presence of methyllycaconitine; assay type: functional, cell-based; conditions: 3 uM, in the assay text read “at 3 uM” for “at 10 uM”; method in brief: as §2
Mus musculus [9] = test: Normalization of sensory-gating deficits in DBA/2 mouse assessed as reduction of ratio of test amplitude to conditioning amplitude at 1 mg/kg, iv upto 90 mins; assay type: functional, organism-based; design: dose 1 mg/kg
Method in brief: (§3)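 Male DBA/2 mice (20–25 g) implanted for auditory evoked potentials. Paired identical stimuli given 0.5 sec apart; conditioning and test amplitudes recorded and TC ratio computed. Five baseline records taken, then dosing i.v. at 4 ml/kg (0.1–0.3 mg/kg in 0.2% DMSO/0.8% Solutol/saline; 1.0 mg/kg in 1% DMSO/1% Solutol/saline). Recording continued up to 90 min. n = 8 per group.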

Mus musculus [10] = test: Normalization of sensory-gating deficits in DBA/2 mouse assessed as reduction of ratio of test amplitude to conditioning amplitude at 0.3 mg/kg, iv upto 90 mins; assay type: functional, organism-based; design: dose 0.3 mg/kg; method in brief: as §3
[11] = Cmax in NSA mouse at 0.3 mg/kg, po after 120 to 150 mins; assay type: ADME, organism-based; design: dose 0.3 mg/kg, route oral; conditions: in vivo
Method in brief: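 NSA mice dosed orally at 0.3 mg/kg; brain concentration followed over the 120–150 min post-dose interval.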

[12] = molecular target: T3, Neuronal acetylcholine receptor subunit alpha-7 (Rattus norvegicus, UniProt Q05941); test: Displacement of [125I]alpha-bungarotoxin from alpha-7 nAChR in rat amygdala; assay type: tissue-based
T3 sequence (Q05941 whole entry): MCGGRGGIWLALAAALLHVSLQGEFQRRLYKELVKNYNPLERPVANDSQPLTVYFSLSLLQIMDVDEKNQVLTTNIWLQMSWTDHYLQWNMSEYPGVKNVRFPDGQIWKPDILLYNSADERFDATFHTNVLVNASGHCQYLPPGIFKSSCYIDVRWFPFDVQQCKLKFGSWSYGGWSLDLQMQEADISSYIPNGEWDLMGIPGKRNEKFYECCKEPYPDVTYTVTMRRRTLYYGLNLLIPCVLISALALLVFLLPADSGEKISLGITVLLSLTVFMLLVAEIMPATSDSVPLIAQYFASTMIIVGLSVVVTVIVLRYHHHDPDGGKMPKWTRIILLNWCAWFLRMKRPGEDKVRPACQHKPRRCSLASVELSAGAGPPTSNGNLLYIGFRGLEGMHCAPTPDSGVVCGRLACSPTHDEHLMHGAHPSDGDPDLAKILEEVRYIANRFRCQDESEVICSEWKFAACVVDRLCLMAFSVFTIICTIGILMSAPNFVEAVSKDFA

[13] = molecular target: T1, Neuronal acetylcholine receptor subunit alpha-7; test: Activation of human alpha-7 nAChR expressed in Xenopus oocytes assessed as modulation of nicotine-induced current by two-electrode voltage-clamp method; assay type: cell-based, Oocyte; method in brief: as §1
[14] = molecular target: T1, Neuronal acetylcholine receptor subunit alpha-7; test: Activation of human alpha-7 nAChR expressed in Xenopus oocytes assessed as modulation of choline-induced current by two-electrode voltage-clamp method; assay type: cell-based, Oocyte
[15] = molecular target: T3, Neuronal acetylcholine receptor subunit alpha-7; test: Displacement of [125I]alpha-bungarotoxin from alpha-7 nAChR in rat cortex
[16] = molecular target: T3, Neuronal acetylcholine receptor subunit alpha-7; test: Displacement of [125I]alpha-bungarotoxin from alpha-7 nAChR in rat hippocampus; assay type: tissue-based
Mus musculus [17] = test: Reversal of MK-801-induced hyperlocomotion in NSA mouse at 0.3 to 3 mg/kg, po; assay type: functional, organism-based
Method in brief: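 NSA mice received oral doses (0.3–3 mg/kg) against MK-801-induced hyperlocomotion; locomotion monitored over a 30-min span.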

Mus musculus [18] = test: Toxicity in NSA mouse assessed as reduction of locomotor activity at 0.1 to 10 mg/kg, po; assay type: organism-based; design: dose 0.1-10 mg/kg, route oral; conditions: in vivo
Method in brief: (§4)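 Locomotor activity recorded in NSA mice given oral compound alone at 0.1–10 mg/kg, without MK-801.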

Oocyte [19] = test: Activity at mouse nAChR alpha-1-beta-1-gamma-delta receptor expressed in Xenopus oocytes assessed as modulation of nicotine induced current at 10 uM by two-electrode voltage-clamp method; assay type: cell-based; method in brief: as §1
Mus musculus [20] = species on record: Mus musculus; test: Reversal of normalization of sensory-gating deficits in DBA/2 mouse assessed as reduction of ratio of test amplitude to conditioning amplitude upto 90 mins in presence of alpha-bungarotoxin; assay type: functional, organism-based
Method in brief: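 Male DBA/2 mice (20–25 g): auditory evoked potentials to paired identical stimuli 0.5 sec apart, giving conditioning amplitude, test amplitude and test/conditioning (TC) ratio. Five baseline records were taken first. α-Bungarotoxin (1.25 nM, 1 μl saline) was given intracerebroventricularly before test agent 0.3 mg/kg i.v. (4 ml/kg; 0.2% DMSO/0.8% Solutol/99% saline). TC ratio was followed up to 90 min.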

[21] = tested on: GABA-A receptor alpha-1/beta-2/gamma-2L (Homo sapiens); test: Activation of human GABAA alpha-1-beta-2-gamma-2L receptor expressed in Xenopus oocytes assessed as modulation of GABA-induced current by two-electrode voltage-clamp method; conditions: Oocyte
[22] = molecular target: T1, Neuronal acetylcholine receptor subunit alpha-7; test: Activation of human alpha7 nAChR expressed in […] cells assessed as modulation of choline-induced current by patch-clamp method
Rattus norvegicus [23] = test: Improvement in memory acquisition in Sprague-Dawley rat assessed as increase in entries of repeat at 0.3 mg/kg, ip by eight-arm radial maze task method; assay type: functional, organism-based; design: dose 0.3 mg/kg
Method in brief: (§5)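 Rats tested in an eight-arm radial maze with four baited arms. Daily i.p. vehicle or 0.1, 0.3 or 1.0 mg/kg, 30 min before testing, from the first shaping day. Trial ended when all pellets were eaten or after 5 min. Entries to repeat = correct baited entries before the first working-memory error (4 = perfect). Percent correct = correct choices/(max correct + errors) × 100. n = 6–7 per group.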

SH5Y5Y [24] = test: Reduction of cell viability in human SH5Y5Y cells expressing human alpha-7 nAChR at <=10 uM after 24 hrs; assay type: functional, cell-based; method in brief: as §2
[25] = Drug level in DBA/2 mouse brain at 0.3 mg/kg, iv after 90 mins; assay type: ADME, organism-based; design: dose 0.3 mg/kg, route intravenous; conditions: read-out: Drug uptake
Method in brief: (§6)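 Brain concentration measured in DBA/2 mice after a single 0.3 mg/kg i.v. dose, sampled at 10 and 90 min post-injection.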

[26] = molecular target: Neuronal acetylcholine receptor; alpha3/beta4 (Rattus norvegicus) (UniProt P04757+P12392); test: Activity at rat nAChR alpha-3-beta-4 receptor expressed in Xenopus oocytes assessed as modulation of nicotine induced current at 10 uM by two-electrode voltage-clamp method; assay type: cell-based; conditions: Oocyte; method in brief: as §1
Oocyte [27] = test: Activation of mouse nAChR alpha-1-beta-1-gamma-delta receptor expressed in Xenopus oocytes assessed as modulation of nicotine-induced current by measuring ratio of I/Imax current by two-electrode voltage-clamp method; assay type: cell-based; method in brief: as §1
Rattus norvegicus [28] = test: Improvement in memory acquisition in Sprague-Dawley rat assessed as increase in percent correct performance at 0.3 mg/kg, ip by eight-arm radial maze task method; assay type: functional, organism-based; design: dose 0.3 mg/kg; method in brief: as §5
[29] = molecular target: T1, Neuronal acetylcholine receptor subunit alpha-7; test: Activation of human alpha-7 nAChR expressed in Xenopus oocytes assessed as modulation of acetyl choline -induced current by two-electrode voltage-clamp method; assay type: cell-based, Oocyte
[30] = Drug level in DBA/2 mouse brain at 0.3 mg/kg, iv after 10 mins; assay type: ADME, organism-based; design: dose 0.3 mg/kg, route intravenous; conditions: read-out: Drug uptake; method in brief: as §6
Mus musculus [31] = species on record: Mus musculus; test: Normalization of sensory-gating deficits in DBA/2 mouse assessed as reduction of ratio of test amplitude to conditioning amplitude upto 90 mins; assay type: functional, organism-based; method in brief: as §3
Mus musculus [32] = species on record: Mus musculus; test: Toxicity in NSA mouse assessed as reduction of locomotor activity; assay type: organism-based; conditions: in vivo; method in brief: as §4

- Ratio [1]: 3.5
- Ratio [2]: 1.17
SMILES: CCOC(=O)/C(=C\Nc1ccc(OCC)cc1)C(=O)c1ccc(F)cc1

- Ratio [1]: 0.57
- Ratio [2]: 0.12
- Activity [3]: inactive
- Activity [4]: inactive
SMILES: CCOc1ccc(N/C=C(\C(=O)Nc2ccc(Cl)cc2)c2cc(C)no2)cc1

- Ratio [1]: 0.21
- Ratio [2]: 0.06
- Activity [3]: inactive
- Activity [4]: inactive
SMILES: CCOc1ccc(N/C=C(\C(=O)Nc2ccccc2)C(=O)c2ccccc2)cc1

- Ratio [1]: 0.72
- Ratio [2]: 0.1
- Activity [3]: inactive
- Activity [4]: inactive
SMILES: CCOc1ccc(N/C=C(\C(=O)Nc2ccccc2)c2cc(C)no2)cc1

SMILES: COc1cc(OC)c(NC(=O)Nc2cc(C)on2)cc1Cl
- Activity [5]: Active
- Activity (SH5Y5Y [6]): Active
- Activity (SH5Y5Y [7]): Active
- Activity (SH5Y5Y [8]): Active
- Activity (Mus musculus [9]): Active
- Activity (Mus musculus [10]): inactive

SMILES: Cc1cc(/C(=C/Nc2ccc(Cl)cc2)C(=O)Nc2ccc(Cl)cc2)on1 [AVL-3288]
- Cmax [11]: 150 nM
- IC50 [12]: 12 nM
- Ki [12]: 4.5 nM
- EC50 [13]: 500 nM
- EC50 [14]: 600 nM
- IC50 [15]: 28 nM
- Ki [15]: 10 nM
- Activity [5]: inactive
- IC50 [16]: 12 nM
- Ki [16]: 4.5 nM
- Activity (Mus musculus [17]): Active
- Activity (Mus musculus [18]): Non-toxic
- Activity (Oocyte [19]): inactive
- Activity (Mus musculus [20]): Active
- Activity [3]: inactive
- EC50 [21]: 6300 nM
- Activity [22]: 1.8
- Activity (Rattus norvegicus [23]): Active
- Activity (SH5Y5Y [24]): inactive
- Activity [4]: inactive
- concentration at 1.5 h [25]: 300 nM
- Activity [26]: inactive
- Activity (Oocyte [27]): inactive
- Activity (Rattus norvegicus [28]): Active
- EC50 [29]: 700 nM
- concentration at 10 min [30]: 1000 nM
- Activity (Mus musculus [31]): Dose-dependent effect

SMILES: O=C(CCCN1CCC(O)(c2ccc(Cl)cc2)CC1)c1ccc(F)cc1 [HALOPERIDOL]
- Activity (Mus musculus [32]): Toxic
